Measured values from the array DNA melting data of Ke et al. (doi:10.1101/2024.01.08.574731).

What was measured:
[1] = folding enthalpy; higher = less favourable; fluorescence melt of hairpins on a sequencing array, two-state fit; details: sodium 0.088 M
Method in brief: (§1)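 Cy3 signals were normalised both to pre-quench Cy3 and to control constructs. They came from library hairpins carrying annealed Cy3 and quencher oligos on a sequenced MiSeq flow cell, imaged in 50 mM Na-HEPES pH 8.0, 25 mM NaCl, in 2.5 °C steps up to 60 °C. Bootstrapped two-state fits gave melting temperature and folding enthalpy, and four replicates were combined by inverse variance. Fitted temperatures were then raised by 9.35 °C to match UV melts.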

[2] = melting temperature; fluorescence melt of hairpins on a sequencing array, two-state fit, raised by 9.35 °C to match UV melts; details: sodium 0.088 M
Method in brief: as §1

Sequence | folding enthalpy [1] [kcal/mol] | Tm [2] [°C]
GACGCCGGAAACGGCATC ((.((((....)))).)) | -11.4 | 43.4
GACGCGGGAAACCGCACC (..((((....))))..) | -8.05 | 32.2
GACGCGGGAAACCGCGCC (.(((((....))))).) | -11.8 | 55
GACGCTGGAAACAACGCC (.((.((....)).)).) | -12.6 | 28.2
GACGGACGAAAGTCGGTC (((.(((....))).))) | -35.2 | 58.1
GACGGAGGAAACTCCACC (..((((....))))..) | -10.4 | 26.4
GACGGAGGAAACTCCGTC (((((((....))))))) | -36.1 | 67.8
GACGGAGGAAACTTCGTC ((((.((....)).)))) | -42.1 | 49.6
GACGGCCGAAAGGCAGTC (((.(((....))).))) | -26.2 | 68.8
GACGGCGAAAGCCAAGTC ((((((....)))..))) | -18.5 | 49
GACGGCGAAAGCCACGTC ((((((....)))..))) | -15.3 | 49.8
GACGGCGAAAGCCATGTC ((((((....)))..))) | -13.3 | 45.2
GACGGCGAAAGCCCGTC ((((((....))).))) | -24.7 | 65.4
GACGGCGAAAGCCGCGTC ((((((....)))..))) | -8.52 | 50.9
GACGGGAAACCGTC (((((....))))) | -29 | 58.6
GACGGGCCGAAAGGCGTC (((..(((....)))))) | -15 | 48.8
GACGGGCGAAAGCCTGTC (((.(((....))).))) | -26.2 | 67.3
GACGGGGGAAACCCCACC (..((((....))))..) | -7.44 | 30.3
GACGGTCCGAAAGGAGTC (((..(((....)))))) | -14.2 | 34.2
GACGGTGGAAACGTCGTC ((((..(....)..)))) | -31.6 | 54.8
GACGTAACGAAAGTTGTC (((..(((....)))))) | -25 | 37.5
GACGTAGGAAACTACATC ((.((((....)))).)) | -13.1 | 28.4
GACGTAGGAAACTACGCC (.(((((....))))).) | -16.6 | 43.6

Sequence | folding enthalpy [1] [kcal/mol] | Tm [2] [°C]
GACGTCCGAAAGGAAGTC (((.(((....))).))) | -34.7 | 54.7
GACGTCCGAAAGGATGTC (((.(((....))).))) | -42.9 | 60.1
GACGTCGGAAACAACGTC (((((.(....).))))) | -30.5 | 45.2
GACGTGCGAAAGCAGTC (((.(((....)))))) | -21.6 | 54.9
GACGTTACGAAAGTAGTC (((..(((....)))))) | -27.2 | 44.2
GACGTTCCGAAAGGAGTC (((..(((....)))))) | -17 | 36.6
GACGTTGGAAACAACGCC (.(((((....))))).) | -12.4 | 48.8
GACTAAACGAAAGTTGTC (((..(((....)))))) | -19.6 | 34.9
GACTAAGGAAACCTAGTC (((((.(....).))))) | -25.7 | 35.6
GACTACCGAAAGGTTGTC (((.(((....))).))) | -31.3 | 53.1
GACTACGAAAGTAAGTC ((((((....))).))) | -29.4 | 47.1
GACTACGAAAGTACGTC ((((((....))).))) | -25.7 | 43.3
GACTACGAAAGTAGAGTC ((((((....)))..))) | -13.7 | 34.7
GACTACGAAAGTAGGGTC ((((((....)))..))) | -16.5 | 46.7
GACTACGAAAGTAGTGTC ((((((....)))..))) | -15.4 | 50.4
GACTACGCGAAAGCGGTC (((..(((....)))))) | -15.1 | 38
GACTACGGAAACGCAGTC ((((.((....)).)))) | -28.3 | 42.1
GACTAGAAATAGTC (((((....))))) | -15.7 | 37.6
GACTAGCGAAAGCTTGTC (((.(((....))).))) | -31.3 | 54.7
GACTAGGGAAACCTAGCC (.(((((....))))).) | -19.7 | 38.4
GACTATACGAAAGTAGTC (((..(((....)))))) | -24.4 | 34.1
GACTATGGAAACACAGTC ((((.((....)).)))) | -19.1 | 33
GACTCAGGAAACTGAGTC (((((((....))))))) | -46 | 60.8

Sequence | folding enthalpy [1] [kcal/mol] | Tm [2] [°C]
GACTCCGAAAGGAAGTC ((((((....))).))) | -28.8 | 52.4
GACTCCGAAAGGACCGTC ((((((....)))..))) | -13.8 | 29.7
GACTCCGAAAGGAGGTC ((((((....))).))) | -13.5 | 56.2
GACTCCGAAAGGATGGTC ((((((....)))..))) | -21.7 | 39.4
GACTCCGAAAGGATTGTC ((((((....)))..))) | -16.3 | 36.8
GACTCGCGAAAGCGGTC (((.(((....)))))) | -14.3 | 51.8
GACTCGGGAAACTGAGTC (((((.(....).))))) | -37.2 | 52.7
GACTGAGGAAACTCAGTC (((((((....))))))) | -34.8 | 61.5
GACTGAGGAAACTTGGTC (((..((....))..))) | -15.7 | 32.7
GACTGCCCGAAAGGGGTC (((..(((....)))))) | -9.57 | 35.6
GACTGCGAAAGCAAAGTC ((((((....)))..))) | -21.7 | 47
GACTGCGAAAGCAATGTC ((((((....)))..))) | -14.9 | 44.3
GACTGCGAAAGCAGAGTC ((((((....)))..))) | -11.8 | 45.1
GACTGCGAAAGCAGCGTC ((((((....)))..))) | -10.3 | 50.7
GACTGCGAAAGCATAGTC ((((((....)))..))) | -19.4 | 46.9
GACTGCGAAAGCATCGTC ((((((....)))..))) | -12.2 | 47.1
GACTGCGAAAGCATGGTC ((((((....)))..))) | -14.9 | 42.7
GACTGCGCGAAAGCGGTC (((..(((....)))))) | -11.3 | 48
GACTGGAAACAGTC (((((....))))) | -35.1 | 51.7
GACTGGCCGAAAGGCGTC (((..(((....)))))) | -11.8 | 50.8
GACTGGCGAAAGCCTGTC (((.(((....))).))) | -21.6 | 68.9
GACTGTGCGAAAGCAGTC (((..(((....)))))) | -18 | 45.1
GACTGTGGAAACGCAGTC (((((.(....).))))) | -31.7 | 51.9

Sequence | folding enthalpy [1] [kcal/mol] | Tm [2] [°C]
GACTTCCGAAAGGAGGTC (((.(((....))).))) | -36.6 | 54.8
GACTTGCCGAAAGGCGTC (((..(((....)))))) | -11.6 | 36.4
GACTTGGGAAACCAAATC ((.((((....)))).)) | -14 | 28
GACTTTGGAAACGAAGTC (((((.(....).))))) | -29.4 | 44.6
GAGAAACGAAAGTTCCTC (((.(((....))).))) | -27 | 36.5
GAGAACGAAAGTTCGCTC ((((((....)))..))) | -19.8 | 53.6
GAGAACGAAAGTTTCTC ((((((....))).))) | -25.1 | 43.5
GAGAACGAAAGTTTGCTC ((((((....)))..))) | -16.8 | 28.6
GAGAACGGAAACGTCCTC (((.(((....))).))) | -24.5 | 40.2
GAGAACGGAAACGTTCCC (.(((((....))))).) | -11.9 | 40
GAGAAGGGAAACCTCCTC (((.(((....))).))) | -17.7 | 28.8
GAGAATGGAAACATTCCC (.(((((....))))).) | -19.6 | 31.2
GAGACAACGAAAGTTCTC (((..(((....)))))) | -20.4 | 28.3
GAGACACGAAAGTGCCTC (((.(((....))).))) | -33.4 | 51.3
GAGACAGCGAAAGCTCTC (((..(((....)))))) | -9.49 | 45.5
GAGACCCGAAAGGGACTC (((.(((....))).))) | -32.4 | 57.6
GAGACCGAAAGGTCCTC ((((((....))).))) | -10.4 | 53.6
GAGACCGAAAGGTGACTC ((((((....)))..))) | -13.8 | 35.6
GAGACCGGAAACGGCCTC (((.(((....))).))) | -28.1 | 50.8
GAGACCGGAAACGGTCCC (.(((((....))))).) | -10.2 | 46.9
GAGACCGGAAACGGTTTC ((.((((....)))).)) | -22.5 | 49.5
GAGACGGGAAACCGCCTC (((.(((....))).))) | -33.7 | 49.1
